What was measured:
[1] = target: T1, Sphingosine 1-phosphate receptor 1 (Homo sapiens, UniProt P21453); assay: Antagonist activity at S1P1 receptor expressed in HEK293 cells assessed as inhibition of S1P-induced cAMP response after 90 mins by spectrophotometry; type: functional, cell-based
[2] = Drug uptake in nu/nu homozygous mouse plasma at 100 mg/kg, po as a suspension in 10% NMP/corn oil after 4 hrs by HPLC/MS/MS analysis; type: ADME, organism-based; design: dose 100 mg/kg, route oral
How it was run: (§1)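 Female Nu/Nu mice (~8 wk, 20-22 g) given a single 100 mpk oral dose at 10 mL/kg. Vehicles: 10% EtOH/45% or 40% PEG400/water + 1 molar equiv HCl, 10% EtOH/40% PEG400/20% Captisol + HCl, or 10% NMP/90% corn oil. Heparinized blood collected 1 and 4 h post-dose; plasma analysed by HPLC/MS/MS.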

[3] = Drug uptake in nu/nu homozygous mouse plasma at 100 mg/kg, po as a suspension in 10% NMP/corn oil after 24 hrs by HPLC/MS/MS analysis; type: ADME, organism-based; design: dose 100 mg/kg, route oral
[4] = Drug uptake in nu/nu homozygous mouse plasma at 100 mg/kg, po as a suspension in 10% NMP/corn oil after 1 hr by HPLC/MS/MS analysis; type: ADME, organism-based; design: dose 100 mg/kg, route oral; how it was run: as §1
[5] = target: Cytochrome P450 2C9 (Homo sapiens, UniProt P11712); assay: Inhibition of human CYP2C9 using tolbutamide as substrate by LC/MS/MS analysis; type: ADME
Sequence of Cytochrome P450 2C9 (P11712 whole entry): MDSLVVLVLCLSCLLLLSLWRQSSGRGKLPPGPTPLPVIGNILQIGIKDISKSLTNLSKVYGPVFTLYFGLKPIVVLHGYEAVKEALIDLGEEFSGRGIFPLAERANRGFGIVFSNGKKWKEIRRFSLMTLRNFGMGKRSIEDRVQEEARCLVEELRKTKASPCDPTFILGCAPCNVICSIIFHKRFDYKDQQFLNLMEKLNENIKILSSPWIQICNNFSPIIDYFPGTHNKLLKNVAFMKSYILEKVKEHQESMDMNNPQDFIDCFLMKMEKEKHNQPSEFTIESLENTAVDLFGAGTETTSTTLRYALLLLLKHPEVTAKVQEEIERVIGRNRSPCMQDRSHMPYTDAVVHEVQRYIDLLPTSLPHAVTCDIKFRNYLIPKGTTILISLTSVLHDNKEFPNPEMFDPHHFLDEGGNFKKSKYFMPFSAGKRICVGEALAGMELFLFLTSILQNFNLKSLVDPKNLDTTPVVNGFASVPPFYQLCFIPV
How it was run: (§2)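 Pooled human liver microsomes in 100 mM potassium phosphate, pH 7.4, at 37 °C with 1000 µM NADPH for 15 min. Microsomes 0.15 mg/mL for CYP2C9 and CYP2D6, 0.25 mg/mL for CYP3A4. Inhibitor tested at six concentrations (0.2–50 µM). Reactions quenched with acetonitrile; metabolite measured by LC/MS/MS; IC50 from 4-parameter sigmoidal fit.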

[6] = target: Cytochrome P450 2D6 (Homo sapiens, UniProt P10635); assay: Inhibition of human CYP2D6 using bufuralol as substrate by LC/MS/MS analysis; type: ADME; how it was run: as §2
Sequence of Cytochrome P450 2D6 (P10635 whole entry): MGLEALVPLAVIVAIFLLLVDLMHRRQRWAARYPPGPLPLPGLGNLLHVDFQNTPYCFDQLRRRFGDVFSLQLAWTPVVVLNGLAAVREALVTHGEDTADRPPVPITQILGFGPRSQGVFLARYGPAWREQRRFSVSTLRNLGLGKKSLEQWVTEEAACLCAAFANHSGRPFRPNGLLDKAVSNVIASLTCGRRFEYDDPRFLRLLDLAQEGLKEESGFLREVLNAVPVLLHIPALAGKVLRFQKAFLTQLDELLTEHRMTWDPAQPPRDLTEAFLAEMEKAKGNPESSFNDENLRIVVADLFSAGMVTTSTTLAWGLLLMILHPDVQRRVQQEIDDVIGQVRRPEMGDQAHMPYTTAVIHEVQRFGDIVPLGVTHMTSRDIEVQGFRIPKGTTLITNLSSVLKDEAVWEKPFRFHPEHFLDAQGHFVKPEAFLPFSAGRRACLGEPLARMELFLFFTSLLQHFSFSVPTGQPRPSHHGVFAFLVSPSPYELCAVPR

[7] = target: Cytochrome P450 3A4 (Homo sapiens, UniProt P08684); assay: Inhibition of human CYP3A4 using testosterone as substrate by LC/MS/MS analysis; type: ADME; how it was run: as §2
Sequence of Cytochrome P450 3A4 (P08684 whole entry): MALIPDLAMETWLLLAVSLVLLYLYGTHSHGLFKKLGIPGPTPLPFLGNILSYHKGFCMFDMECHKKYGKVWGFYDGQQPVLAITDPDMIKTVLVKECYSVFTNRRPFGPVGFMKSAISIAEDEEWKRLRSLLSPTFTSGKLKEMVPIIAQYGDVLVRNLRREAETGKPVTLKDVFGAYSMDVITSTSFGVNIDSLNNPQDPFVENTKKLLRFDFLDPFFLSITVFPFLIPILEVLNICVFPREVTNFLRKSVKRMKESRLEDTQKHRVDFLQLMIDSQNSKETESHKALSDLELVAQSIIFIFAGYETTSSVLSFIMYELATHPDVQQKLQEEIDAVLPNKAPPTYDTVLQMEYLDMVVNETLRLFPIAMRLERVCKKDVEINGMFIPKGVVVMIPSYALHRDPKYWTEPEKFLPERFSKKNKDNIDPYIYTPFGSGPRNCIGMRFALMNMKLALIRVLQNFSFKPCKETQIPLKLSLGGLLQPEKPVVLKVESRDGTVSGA

[8] = target: T1, Sphingosine 1-phosphate receptor 1; assay: Antagonist activity at S1P1 receptor expressed in HEK293 cells assessed as inhibition of S1P-induced tango beta-arrestin recruitment preincubated for 30 mins prior S1P addition measured after 16 to 18 hrs by luciferase reporter gene assay; type: functional, cell-based
[9] = target: Sphingosine 1-phosphate receptor 2 (Homo sapiens, UniProt O95136); assay: Antagonist activity at S1P2 receptor expressed in HEK293 cells assessed as inhibition of S1P-induced tango beta-arrestin recruitment preincubated for 30 mins prior S1P addition measured after 16 to 18 hrs by luciferase reporter gene assay; type: functional, cell-based
Sequence of Sphingosine 1-phosphate receptor 2 (O95136 whole entry): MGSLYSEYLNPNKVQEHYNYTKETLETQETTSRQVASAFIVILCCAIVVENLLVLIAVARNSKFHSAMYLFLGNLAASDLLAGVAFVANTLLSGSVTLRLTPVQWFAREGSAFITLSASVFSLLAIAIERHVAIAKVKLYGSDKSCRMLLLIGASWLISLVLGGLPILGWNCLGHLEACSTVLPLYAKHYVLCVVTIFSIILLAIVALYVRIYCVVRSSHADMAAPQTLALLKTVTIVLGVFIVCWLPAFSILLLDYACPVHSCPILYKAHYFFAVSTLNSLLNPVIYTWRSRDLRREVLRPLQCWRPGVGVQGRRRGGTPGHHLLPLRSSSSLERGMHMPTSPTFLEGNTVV

[10] = target: Sphingosine 1-phosphate receptor 3 (Homo sapiens, UniProt Q99500); assay: Antagonist activity at S1P3 receptor expressed in HEK293 cells assessed as inhibition of S1P-induced tango beta-arrestin recruitment preincubated for 30 mins prior S1P addition measured after 16 to 18 hrs by luciferase reporter gene assay; type: functional, cell-based
Sequence of Sphingosine 1-phosphate receptor 3 (Q99500 whole entry): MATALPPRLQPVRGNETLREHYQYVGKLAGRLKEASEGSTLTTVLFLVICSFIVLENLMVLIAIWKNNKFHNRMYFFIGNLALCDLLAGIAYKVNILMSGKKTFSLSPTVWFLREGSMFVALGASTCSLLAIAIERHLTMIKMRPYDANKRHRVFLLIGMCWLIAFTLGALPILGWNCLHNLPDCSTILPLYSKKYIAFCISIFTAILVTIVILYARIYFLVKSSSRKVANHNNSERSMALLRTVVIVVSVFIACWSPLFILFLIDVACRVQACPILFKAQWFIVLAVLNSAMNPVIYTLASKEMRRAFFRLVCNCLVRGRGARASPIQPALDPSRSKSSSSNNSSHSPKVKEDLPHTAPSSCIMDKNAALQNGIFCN

[11] = Metabolic stability of the compound in mouse liver microsomes assessed as compound oxidation measuring disappearance of compound at 15 uM after 30 mins by LC/MS/MS analysis; type: ADME, Microsome; settings: read-out: Drug degradation
How it was run: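 Incubated in duplicate for 30 min at 37 °C: 15 µM compound, 0.15% DMSO, 0.5 mg/mL mouse liver microsomes, 1 mM NADPH, 100 mM potassium phosphate pH 7.4. Stopped with acetonitrile containing 0.1% formic acid. Parent remaining measured by LC/MS/MS; disappearance calculated relative to no-NADPH controls.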

[12] = Antitumor activity against human MDA-MB-231T cells xenografted in athymic nude mouse assessed as tumor growth inhibition at 100 mg/kg, po qd for 14 days post implantation measured for 14 days; type: functional; settings: 336 h, read-out: TGI
How it was run: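 MDA-MB-231T cells grown in DMEM with 10% FBS. 1 x 10⁶ cells in ice-cold HBSS implanted into the mammary fat pad of female athymic nude (NCr) mice, 5-8 wk. Daily oral dosing at 10 mL/kg, solutions made fresh daily. Tumor weight measured twice weekly; TGI calculated against vehicle and staging-day weights; 2-tailed t-test, p<0.05.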

[13] = Drug uptake in nu/nu homozygous mouse plasma at 100 mg/kg, po after 1 hr by HPLC/MS/MS analysis; type: ADME, organism-based; design: dose 100 mg/kg, route oral; how it was run: as §1
[14] = Drug uptake in nu/nu homozygous mouse plasma at 100 mg/kg, po after 4 hrs by HPLC/MS/MS analysis; type: ADME, organism-based; design: dose 100 mg/kg, route oral; how it was run: as §1

T1 sequence (P21453 whole entry): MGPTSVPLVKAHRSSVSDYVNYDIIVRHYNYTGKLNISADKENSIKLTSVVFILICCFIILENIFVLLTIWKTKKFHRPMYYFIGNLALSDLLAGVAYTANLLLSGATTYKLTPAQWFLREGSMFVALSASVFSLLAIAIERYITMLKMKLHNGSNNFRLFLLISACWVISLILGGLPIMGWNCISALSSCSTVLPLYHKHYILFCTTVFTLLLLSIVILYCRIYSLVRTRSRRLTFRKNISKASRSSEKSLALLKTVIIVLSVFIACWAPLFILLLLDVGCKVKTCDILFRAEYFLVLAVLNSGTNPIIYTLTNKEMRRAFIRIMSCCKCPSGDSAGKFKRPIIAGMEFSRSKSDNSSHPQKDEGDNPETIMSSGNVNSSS

| IC50 [1] | concentration at 4 h [2] | IC50 [5] | IC50 [6] | IC50 [7] | Compound | further results |
| --- | --- | --- | --- | --- | --- | --- |
| > 10000 nM |  |  |  |  | O=C(Cc1cnc[nH]1)N[C@@H](COCc1ccccc1)C(=O)Nc1ccc(-c2ccccc2)cc1 |  |
| 14 nM |  |  |  |  | O=C(Cc1cnc[nH]1)N[C@@H](CCCc1ccccc1)C(=O)Nc1ccc(Oc2ccccc2)cc1 |  |
| 752 nM |  |  |  |  | C[C@H](NC(=O)Cc1cnc[nH]1)C(=O)Nc1ccc(Oc2ccc(Cl)cc2)cc1 |  |
| 326 nM |  |  |  |  | O=C(Cc1cnc[nH]1)N[C@@H](Cc1ccccc1)C(=O)Nc1ccc(Oc2ccc(Cl)cc2)cc1 |  |
| 181 nM |  |  |  |  | CN(C(=O)Cc1c[nH]cn1)[C@@H](COCc1ccccc1)C(=O)Nc1ccc(Oc2ccccc2)cc1 |  |
| 8280 nM |  |  |  |  | CN(C(=O)[C@H](COCc1ccccc1)NC(=O)Cc1cnc[nH]1)c1ccc(Oc2ccccc2)cc1 |  |
| 84.7 nM | 9.8 µM | < 205 nM | 1180 nM | 7150 nM | O=C(Nc1ccc(Oc2ccc(F)cc2)cc1)[C@@H]1C[C@@H](Cc2ccccc2)CN1C(=O)Cc1cnc[nH]1 | concentration at 1 h [4]: 26.2 µM |
| 158 nM | 27.2 µM | 213 nM | 663 nM | 301 nM | O=C(Nc1ccc(Oc2ccc(F)cc2)cc1)[C@@H]1C[C@@H](c2ccccc2)CN1C(=O)Cc1cnc[nH]1 | concentration at 24 h [3]: 5 µM |
| 492 nM |  |  |  |  | O=C(Nc1ccc(Oc2ccc(F)cc2)cc1)[C@@H]1C[C@@H](c2ccccc2)CN1C(=O)Cn1cncn1 |  |
| 6.8 nM | 86.4 µM | 2290 nM | 392 nM | > 20000 nM | O=C(Nc1ccc(Oc2ccc(F)cc2)cc1)[C@@H]1C[C@@H](Cc2ccccc2)CN1C(=O)Cn1cncn1 | IC50 [8]: 45 nM; IC50 [9]: > 10000 nM; IC50 [10]: > 10000 nM; metabolised at 0.5 h, 15 µM [11]: 13%; concentration at 24 h [3]: 8.3 µM |
| 5.8 nM | 104 µM | 2190 nM | 7370 nM | 12600 nM | O=C(Nc1ccc(Oc2ccc(F)cc2)cc1)[C@@H]1C[C@@H](Cc2ccc(F)cc2)CN1C(=O)Cn1cncn1 | IC50 [8]: 13 nM; IC50 [9]: > 10000 nM; IC50 [10]: > 10000 nM; metabolised at 0.5 h, 15 µM [11]: 8%; concentration at 24 h [3]: 18 µM |
| 48 nM |  | 1350 nM | 3780 nM | > 20000 nM | O=C(Nc1ccc(Oc2ccc(F)cc2)cc1)[C@@H]1C[C@H](Cc2ccc(F)cc2)CN1C(=O)Cn1cncn1 |  |
| > 1000 nM |  |  |  |  | O=C(Nc1ccc(Oc2ccc(F)cc2)cc1)[C@H]1C[C@H](Cc2ccc(F)cc2)CN1C(=O)Cn1ccnn1 |  |
| 4.8 nM | 23 µM | 17400 nM | > 50000 nM | > 20000 nM | O=C(Nc1ccc(Oc2ccc(F)cc2)cc1)[C@@H]1C[C@@H](Cc2ccc(F)cc2)CN1C(=O)Cn1nccn1 | IC50 [8]: 21 nM; IC50 [9]: > 10000 nM; IC50 [10]: > 10000 nM; concentration at 24 h [3]: 2 µM; inhibition in vivo at 100 mg/kg [12]: 60% |
| 718 nM |  |  |  |  | CN(CC(=O)NC(COCc1ccccc1)C(=O)Nc1ccc(Oc2ccccc2)cc1)C(=O)c1ccccc1 (racemic) | IC50 [8]: 2800 nM; IC50 [9]: > 10000 nM; IC50 [10]: > 10000 nM; concentration at 1 h [13]: < 0.019 µM; concentration at 4 h [14]: < 0.019 µM; metabolised at 0.5 h, 15 µM [11]: 89% |
| 286 nM |  |  |  |  | O=C(CCCC(=O)c1cccs1)NC(COCc1ccccc1)C(=O)Nc1ccc(Oc2ccccc2)cc1 (racemic) |  |
| 297 nM |  |  |  |  | O=C(NC(COCc1ccccc1)C(=O)Nc1ccc(Oc2ccccc2)cc1)C1CC1 (racemic) |  |

| Compound | IC50 [1] | concentration at 4 h [2] | IC50 [5] | IC50 [6] | IC50 [7] | further results |
| --- | --- | --- | --- | --- | --- | --- |
| O=C(Nc1ccc(Oc2ccc(F)cc2)cc1)[C@@H]1CN(Cc2ccccc2)CCN1C(=O)Cc1cnc[nH]1 | 84 nM | 6.3 µM |  |  |  | concentration at 24 h [3]: 9.2 µM |

Source: ChEMBL document CHEMBL2016445, “Discovery of a novel class of potent and orally bioavailable sphingosine 1-phosphate receptor 1 antagonists” (J Med Chem, 2012)
